Data published in ChEMBL document CHEMBL2150980 (Eur J Med Chem, 2012).

Assays:
[1] = target: T1, Alpha-1A adrenergic receptor (Cavia porcellus) (UniProt Q9WU25); test: Inverse agonist activity at alpha1A adrenoceptor in guinea pig thoracic aorta assessed as inhibition of ca2+-induced IRT at 10 nM after 30 mins; type: functional, tissue-based
T1 sequence (whole entry): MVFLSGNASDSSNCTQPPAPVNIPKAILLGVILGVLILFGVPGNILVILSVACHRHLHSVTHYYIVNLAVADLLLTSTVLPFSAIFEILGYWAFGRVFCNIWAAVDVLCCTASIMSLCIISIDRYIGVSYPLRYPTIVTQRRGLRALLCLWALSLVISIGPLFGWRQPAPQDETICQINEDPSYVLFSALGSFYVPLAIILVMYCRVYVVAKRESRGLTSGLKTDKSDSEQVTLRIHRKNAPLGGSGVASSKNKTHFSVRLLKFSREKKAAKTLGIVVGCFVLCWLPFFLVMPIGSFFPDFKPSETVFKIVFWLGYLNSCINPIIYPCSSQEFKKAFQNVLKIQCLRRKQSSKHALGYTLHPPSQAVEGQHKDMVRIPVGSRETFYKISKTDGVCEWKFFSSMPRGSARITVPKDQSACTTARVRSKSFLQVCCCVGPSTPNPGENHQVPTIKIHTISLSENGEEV
Summary of the method: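 Tissue in Krebs equilibrated 1 h at 1 g, then given a single (−)-noradrenaline dose. Washed 1 h in Ca2+-free Krebs with 0.1 mM EDTA, with agonist reapplied until no contraction (internal Ca2+ stores depleted). Antagonist 10 nM for 30 min, then Ca2+ 1.8 mM added. Result is % decrease versus IRT without any agent; mean ± SE, 4–7 experiments.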

[2] = target: T2, Adrenergic receptor alpha-2 (Rattus norvegicus, UniProt P22086+P19328+P22909); test: Antagonist activity at alpha2 adrenoceptor in Sprague-Dawley rat prostatic vas deferens assessed as suppression of clonidine-mediated inhibition of twitch response after 30 mins; type: functional, tissue-based
T2 sequence (P22086 whole entry): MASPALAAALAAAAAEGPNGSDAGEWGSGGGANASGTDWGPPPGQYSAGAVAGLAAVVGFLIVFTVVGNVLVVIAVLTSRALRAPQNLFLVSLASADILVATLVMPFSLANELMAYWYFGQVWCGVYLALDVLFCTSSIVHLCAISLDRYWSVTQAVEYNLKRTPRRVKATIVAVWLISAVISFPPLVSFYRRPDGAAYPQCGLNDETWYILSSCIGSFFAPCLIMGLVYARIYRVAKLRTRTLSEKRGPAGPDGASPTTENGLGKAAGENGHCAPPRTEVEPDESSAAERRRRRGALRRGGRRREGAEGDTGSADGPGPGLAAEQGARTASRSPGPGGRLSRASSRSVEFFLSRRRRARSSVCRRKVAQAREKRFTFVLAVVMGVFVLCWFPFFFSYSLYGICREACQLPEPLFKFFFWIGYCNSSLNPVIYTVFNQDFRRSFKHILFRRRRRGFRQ
T2 sequence (P19328 whole entry): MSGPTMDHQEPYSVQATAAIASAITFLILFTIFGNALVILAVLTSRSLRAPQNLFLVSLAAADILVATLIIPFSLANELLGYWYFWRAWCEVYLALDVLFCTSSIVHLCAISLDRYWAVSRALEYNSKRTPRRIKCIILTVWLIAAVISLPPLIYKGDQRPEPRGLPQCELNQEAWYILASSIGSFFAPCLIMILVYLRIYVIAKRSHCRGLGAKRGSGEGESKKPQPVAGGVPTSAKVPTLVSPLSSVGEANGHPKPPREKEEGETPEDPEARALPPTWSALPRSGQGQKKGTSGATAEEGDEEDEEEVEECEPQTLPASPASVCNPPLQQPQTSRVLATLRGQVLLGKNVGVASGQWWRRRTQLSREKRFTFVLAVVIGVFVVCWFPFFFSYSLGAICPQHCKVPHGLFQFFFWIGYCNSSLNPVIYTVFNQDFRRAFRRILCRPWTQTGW
T2 sequence (P22909 whole entry): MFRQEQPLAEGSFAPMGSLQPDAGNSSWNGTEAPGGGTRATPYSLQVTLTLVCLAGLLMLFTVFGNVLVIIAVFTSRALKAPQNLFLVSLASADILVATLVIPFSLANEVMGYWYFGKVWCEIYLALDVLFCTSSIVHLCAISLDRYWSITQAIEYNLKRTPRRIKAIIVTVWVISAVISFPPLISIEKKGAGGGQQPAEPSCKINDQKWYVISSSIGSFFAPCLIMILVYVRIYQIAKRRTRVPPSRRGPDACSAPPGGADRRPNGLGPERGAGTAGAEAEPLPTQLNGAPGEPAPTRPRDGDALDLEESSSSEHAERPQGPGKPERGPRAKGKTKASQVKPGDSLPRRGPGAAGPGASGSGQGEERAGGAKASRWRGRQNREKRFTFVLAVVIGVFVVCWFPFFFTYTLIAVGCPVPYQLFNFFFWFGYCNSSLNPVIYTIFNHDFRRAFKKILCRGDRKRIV
Summary of the method: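 Prostatic vas deferens segments (1.5–2 cm) in Krebs at 37 °C, field-stimulated at 0.1 Hz with 3 ms square pulses, 20–40 V. Equilibrated 1 h at 0.35 g resting tension.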

[3] = target: T3, Alpha-1B adrenergic receptor (Homo sapiens, UniProt P35368); test: Displacement of [3H]prazosin from human cloned alpha1B adrenoceptor expressed in CHO cell membranes after 30 mins by liquid scintillation counter
T3 sequence (P35368 whole entry): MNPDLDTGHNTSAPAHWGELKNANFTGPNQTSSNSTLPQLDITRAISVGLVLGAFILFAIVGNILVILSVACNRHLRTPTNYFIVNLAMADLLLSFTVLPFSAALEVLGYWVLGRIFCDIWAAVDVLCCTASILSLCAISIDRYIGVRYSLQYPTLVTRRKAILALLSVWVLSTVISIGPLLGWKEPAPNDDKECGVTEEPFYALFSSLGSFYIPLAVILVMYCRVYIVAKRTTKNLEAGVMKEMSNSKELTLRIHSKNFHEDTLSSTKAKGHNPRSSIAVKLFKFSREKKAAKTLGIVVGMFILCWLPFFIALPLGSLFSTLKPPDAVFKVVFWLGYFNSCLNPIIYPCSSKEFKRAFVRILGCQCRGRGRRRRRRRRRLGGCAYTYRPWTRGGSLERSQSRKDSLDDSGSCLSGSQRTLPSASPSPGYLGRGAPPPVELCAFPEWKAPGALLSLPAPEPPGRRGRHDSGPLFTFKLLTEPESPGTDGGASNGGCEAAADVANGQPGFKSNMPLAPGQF

[4] = target: T4, Alpha-1D adrenergic receptor (Homo sapiens, UniProt P25100); test: Displacement of [3H]prazosin from human cloned alpha1D adrenoceptor expressed in CHO cell membranes after 30 mins by liquid scintillation counter
T4 sequence (P25100 whole entry): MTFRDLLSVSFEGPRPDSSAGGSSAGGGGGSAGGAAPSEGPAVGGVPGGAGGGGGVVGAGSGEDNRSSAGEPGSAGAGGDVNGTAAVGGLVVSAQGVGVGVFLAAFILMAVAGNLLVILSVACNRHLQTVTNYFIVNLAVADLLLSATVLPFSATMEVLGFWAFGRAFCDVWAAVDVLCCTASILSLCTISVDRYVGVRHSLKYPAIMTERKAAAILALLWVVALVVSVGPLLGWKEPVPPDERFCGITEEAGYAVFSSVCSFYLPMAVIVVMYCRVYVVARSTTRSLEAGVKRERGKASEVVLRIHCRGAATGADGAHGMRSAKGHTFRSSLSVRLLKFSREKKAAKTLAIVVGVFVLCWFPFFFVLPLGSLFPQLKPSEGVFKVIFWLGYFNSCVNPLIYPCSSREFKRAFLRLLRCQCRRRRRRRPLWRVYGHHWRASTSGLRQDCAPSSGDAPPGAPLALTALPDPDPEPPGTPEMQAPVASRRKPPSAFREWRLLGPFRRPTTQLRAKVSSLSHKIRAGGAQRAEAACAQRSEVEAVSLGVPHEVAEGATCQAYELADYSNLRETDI

[5] = target: T5, 5-hydroxytryptamine receptor 1A (Rattus norvegicus, UniProt P19327); test: Displacement of [3H]-8-OH-DPAT from 5-HT1A receptor in rat hippocampal membranes after 30 mins by liquid scintillation counting; type: cell membranes, Hippocampus, Membrane
T5 sequence (P19327 whole entry): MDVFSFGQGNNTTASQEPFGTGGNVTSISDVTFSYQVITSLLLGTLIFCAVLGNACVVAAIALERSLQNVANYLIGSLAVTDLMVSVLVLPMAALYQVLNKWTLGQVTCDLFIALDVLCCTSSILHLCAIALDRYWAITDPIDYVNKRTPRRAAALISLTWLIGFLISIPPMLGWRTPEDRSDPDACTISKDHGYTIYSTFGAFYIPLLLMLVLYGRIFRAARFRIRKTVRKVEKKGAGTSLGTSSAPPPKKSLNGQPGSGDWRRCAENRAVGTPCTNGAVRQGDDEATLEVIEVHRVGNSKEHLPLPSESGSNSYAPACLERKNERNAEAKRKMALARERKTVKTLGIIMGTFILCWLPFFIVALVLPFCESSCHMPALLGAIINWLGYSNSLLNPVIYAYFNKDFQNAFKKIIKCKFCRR
Summary of the method: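 Crude rat hippocampal membranes in Tris-HCl 50 mM, pH 7.7, with pargyline and 4 mM CaCl2. […] Stopped by GF/B filtration, then scintillation counting. Ki from IC50 via Cheng–Prusoff; ≥3 experiments in triplicate.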

[6] = target: T6, Alpha-1A adrenergic receptor (Homo sapiens, UniProt P35348); test: Displacement of [3H]prazosin from human cloned alpha1A adrenoceptor expressed in CHO cell membranes after 30 mins by liquid scintillation counter
T6 sequence (P35348 whole entry): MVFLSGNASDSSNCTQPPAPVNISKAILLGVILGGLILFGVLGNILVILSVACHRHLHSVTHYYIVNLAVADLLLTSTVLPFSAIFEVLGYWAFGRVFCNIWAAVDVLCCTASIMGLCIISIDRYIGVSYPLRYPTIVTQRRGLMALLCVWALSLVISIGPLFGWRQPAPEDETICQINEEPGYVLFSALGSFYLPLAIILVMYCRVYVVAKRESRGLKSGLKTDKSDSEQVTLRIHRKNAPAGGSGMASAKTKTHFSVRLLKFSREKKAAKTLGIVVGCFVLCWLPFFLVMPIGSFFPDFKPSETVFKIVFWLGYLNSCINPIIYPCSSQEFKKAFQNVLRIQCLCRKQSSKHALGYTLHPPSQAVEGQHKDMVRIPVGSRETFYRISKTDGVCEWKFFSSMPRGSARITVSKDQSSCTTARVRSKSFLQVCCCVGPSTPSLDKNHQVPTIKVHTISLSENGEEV
Summary of the method: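 Membranes incubated 30 min at 25 °C with 0.5 nM [3H]-prazosin ± compound (0.3–1000 nM) in 50 mM buffer, pH 7.7, containing pargyline and 0.1% ascorbic acid. Unlabelled prazosin defined nonspecific binding. GF/B filtration, scintillation counting.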

inhibition [1] [%] | pA2 [2] | Ki [3] [nM] | Ki [4] [nM] | Ki [5] [nM] | Ki [6] [nM] | SMILES
– | – | 398 | 324 | 17.4 | 66.1 | COc1cccc(OC)c1OCCNC[C@@H]1COc2cccc(O)c2O1
– | – | 102 | 7.41 | 31.6 | 18.2 | COc1cccc(OC)c1OCCNC[C@@H]1COc2cccc(F)c2O1
– | – | 33.9 | 3.98 | 17.4 | 5.62 | COc1cccc(OC)c1OCCNC[C@@H]1COc2cccc(Cl)c2O1

Continued, compound first:

SMILES | inhibition [1] [%] | pA2 [2] | Ki [3] [nM] | Ki [4] [nM] | Ki [5] [nM] | Ki [6] [nM]
COc1cccc(OC)c1OCCNC[C@H]1COc2ccccc2O1.Cl | 84 | 6.92 | – | – | – | –
COc1cccc(OC)c1OCCNC[C@@H]1COc2cccc(OC)c2O1 | – | – | 79.4 | 16.6 | 12.9 | 16.6
COc1cccc(OC)c1OCCNC[C@@H]1COc2c(OC)cccc2O1 | – | – | 646 | 263 | 123 | 813
